Source: ChEMBL document CHEMBL1157145, “Cytotoxic activity of proflavine diureas: synthesis, antitumor, evaluation and DNA binding properties of 1',1''-(acridin-3,6-diyl)-3',3''-dialkyldiureas” (Bioorg Med Chem, 2008)
The source made the active and inactive calls. The rule behind the calls is not given here.

Tests used:
DNA [1] = assay: Binding affinity to calf thymus DNA at 5.5 uM by absorption titration; type: nucleic-acid assay; conditions: Bos taurus
Outline: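 Compound (5.5 µM) in 0.01 M Tris, pH 7.4, 25 °C. UV–vis spectra recorded over ctDNA 0–35 µM bp in 5 µM steps, corrected for dilution. ctDNA concentration from A260, expressed in base pairs.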

HCT-116 [2] = assay: Antiproliferative activity against human HCT116 cells assessed as increase of floating cells in total cell population at 27 uM after 48 hrs; type: functional
Outline: (§1)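 Cells seeded (8 · 10^5 per 60 mm dish), allowed to settle 24 h at 37 °C, 5% CO2, then treated with a single concentration for 24 or 48 h. Adherent and floating cells counted by Coulter counter. Total cell number given as % of untreated control; floating cells as % of total cell number.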

HCT-116 [3] = assay: Cell cycle arrest in human HCT116 cells assessed as accumulation at G2/M phase at 27 uM after 48 hrs; type: functional
Outline: (§2)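 Cells seeded at 8 · 10^5 per 60 mm dish, allowed to settle 24 h (37 °C, 5% CO2), then exposed to the drug for 24 or 48 h. Adherent plus floating cells (5 · 10^5) were fixed in cold 70% ethanol at −20 °C overnight, treated with RNase A (100 µg/mL) and stained with propidium iodide (20 µg/mL) in Vindelov's solution for 30 min at RT. Flow cytometry used 488 nm excitation, FL-2 at 585 ± 21 nm, and histograms were modelled for G0/G1, S and G2/M fractions.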

HCT-116 [4] = assay: Cytotoxicity against human HCT116 cells after 72 hrs by MTT assay; type: functional, cell-based; conditions: Homo sapiens, HCT-116, 72 h
HeLa [5] = assay: Cell cycle arrest in human HeLa cells assessed as accumulation at G0/G1 phase at 64 uM after 48 hrs; type: functional; outline: as §2
HeLa [6] = assay: Cell cycle arrest in human HeLa cells assessed as accumulation at S phase at 64 uM after 24 hrs; type: functional; outline: as §2
HeLa [7] = assay: Induction of apoptosis in human HeLa cells at 64 uM after 24 hrs; type: functional
Outline: (§3)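 After 24 or 48 h of drug exposure, all cells were collected, combining trypsinised adherent cells with floating cells from the medium. Cells (1 × 10^6) were fixed in cold 70% ethanol overnight at −20 °C and stained with DAPI (10 µg/mL) for 30 min in the dark at RT. Under fluorescence microscopy, 300 cells per sample were scored, with condensed or fragmented nuclei counted as apoptotic.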

HCT-116 [8] = assay: Induction of apoptosis in human HCT116 cells at 27 uM after 48 hrs; type: functional; outline: as §3
HCT-116 [9] = assay: Antiproliferative activity against human HCT116 cells assessed as decrease in total cell population at 27 uM after 48 hrs; type: functional; set-up: scale not given: the % may be the effect or the level left; outline: as §1
HeLa [10] = assay: Antiproliferative activity against human HeLa cells assessed as decrease in total cell population at 64 uM after 24 hrs; type: functional; set-up: scale not given: the % may be the effect or the level left; outline: as §1
HCT-116 [11] = assay: Cell cycle arrest in human HCT116 cells assessed as accumulation at S phase at 27 uM after 24 hrs; type: functional; outline: as §2
HeLa [12] = assay: Cell cycle arrest in human HeLa cells assessed as accumulation at S phase at 64 uM after 48 hrs; type: functional; outline: as §2
HeLa [13] = assay: Cytotoxicity against human HeLa cells after 48 hrs by MTT assay; type: functional, cell-based
HCT-116 [14] = assay: Cell cycle arrest in human HCT116 cells assessed as accumulation at G0/G1 phase at 27 uM after 24 hrs; type: functional
Outline: (§4)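 Adherent plus floating cells (5 · 10^5) collected 24 or 48 h after treatment, fixed in cold 70% ethanol at −20 °C overnight, washed in PBS. RNase A (100 µg/mL) and propidium iodide (20 µg/mL) in Vindelov's solution, 30 min at RT. Flow cytometry with 488 nm excitation, emission 585 ± 21 nm; % cells per cycle phase from DNA content histograms.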

DNA [15] = assay: Binding affinity to calf thymus DNA at 4 uM by fluorescence spectrophotometric titration; type: nucleic-acid assay; conditions: Bos taurus
Outline: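 ctDNA sonicated in TE buffer, concentration taken from A260 and given in base pairs. Compound (4 µM) in 0.01 M Tris, pH 7.4, 25 °C titrated with ctDNA (0–55 µM bp) until spectra stopped changing. Excitation 424 nm, slit widths 10 nm; binding constant derived from the change in emission.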

HCT-116 [16] = assay: Cytotoxicity against human HCT116 cells after 48 hrs by MTT assay; type: functional, cell-based; conditions: HCT-116, 48 h
HCT-116 [17] = assay: Antiproliferative activity against human HCT116 cells assessed as decrease in total cell population at 27 uM after 24 hrs; type: functional; set-up: scale not given: the % may be the effect or the level left; outline: as §1
HeLa [18] = assay: Cell cycle arrest in human HeLa cells assessed as accumulation at G2/M phase at 64 uM after 48 hrs; type: functional; outline: as §2
HCT-116 [19] = assay: Antiproliferative activity against human HCT116 cells assessed as increase of floating cells in total cell population at 27 uM after 24 hrs; type: functional; outline: as §1
DNA [20] = assay: Binding affinity to calf thymus DNA at 50 uM by circular dichroism spectrophotometric titration; type: nucleic-acid assay; conditions: Bos taurus
HeLa [21] = assay: Antiproliferative activity against human HeLa cells assessed as increase of floating cells in total cell population at 64 uM after 48 hrs; type: functional; outline: as §1
HeLa [22] = assay: Cell cycle arrest in human HeLa cells assessed as accumulation at G0/G1 phase at 64 uM after 24 hrs; type: functional; outline: as §2
HCT-116 [23] = assay: Induction of apoptosis in human HCT116 cells at 27 uM after 24 hrs; type: functional; outline: as §3
HCT-116 [24] = assay: Cell cycle arrest in human HCT116 cells assessed as accumulation at G2/M phase at 27 uM after 24 hrs; type: functional; outline: as §2
HeLa [25] = assay: Induction of apoptosis in human HeLa cells at 64 uM after 48 hrs; type: functional; outline: as §3
HeLa [26] = assay: Cell cycle arrest in human HeLa cells assessed as accumulation at G2/M phase at 64 uM after 24 hrs; type: functional; outline: as §2
HCT-116 [27] = assay: Cell cycle arrest in human HCT116 cells assessed as accumulation at G0/G1 phase at 27 uM after 48 hrs; type: functional; outline: as §4
HCT-116 [28] = assay: Cell cycle arrest in human HCT116 cells assessed as accumulation at S phase at 27 uM after 48 hrs; type: functional; outline: as §2
HeLa [29] = assay: Cytotoxicity against human HeLa cells after 72 hrs by MTT assay; type: functional, cell-based
HeLa [30] = assay: Antiproliferative activity against human HeLa cells assessed as increase of floating cells in total cell population at 64 uM after 24 hrs; type: functional; outline: as §1
HeLa [31] = assay: Antiproliferative activity against human HeLa cells assessed as decrease in total cell population at 64 uM after 48 hrs; type: functional; set-up: scale not given: the % may be the effect or the level left; outline: as §1

CCNC(=O)Nc1ccc2cc3ccc(NC(=O)NCC)cc3nc2c1.Cl
Activity (DNA [1]): Active
Activity (HCT-116 [2]): 5.68%
Activity (HCT-116 [3]): 14.85%
IC50 (HCT-116 [4]): 34.7 µM
Activity (HeLa [5]): 71.26%
Activity (HeLa [6]): 23.73%
Activity (HeLa [7]): 1.33%
Activity (HCT-116 [8]): 3.44%
Activity (HCT-116 [9]): 75.37%
Activity (HeLa [10]): 95.15%
Activity (HCT-116 [11]): 34.06%
Activity (HeLa [12]): 19.5%
IC50 (HeLa [13]): 63.9 µM
Activity (HCT-116 [14]): 47.44%
K (DNA [15]): 4.2 ×10⁵ /M
IC50 (HCT-116 [16]): 27.6 µM
Activity (HCT-116 [17]): 79.4%
Activity (HeLa [18]): 9.23%
Activity (HCT-116 [19]): 6.2%
Activity (DNA [20]): Active
Activity (HeLa [21]): 4.63%
Activity (HeLa [22]): 63.51%
Activity (HCT-116 [23]): 3.22%
Activity (HCT-116 [24]): 18.5%
Activity (HeLa [25]): 0.89%
Activity (HeLa [26]): 12.75%
Activity (HCT-116 [27]): 53.7%
Activity (HCT-116 [28]): 31.45%
IC50 (HeLa [29]): 60 µM
Activity (HeLa [30]): 3.58%
Activity (HeLa [31]): 93.61%

Nc1ccc2cc3ccc(N)cc3nc2c1
K (DNA [15]): 7.95 ×10⁵ /M

COc1cc([C@@H]2c3cc4c(cc3[C@@H](O[C@@H]3O[C@@H]5CO[C@@H](C)O[C@H]5[C@H](O)[C@H]3O)[C@H]3COC(=O)[C@H]23)OCO4)cc(OC)c1O [ETOPOSIDE]
IC50 (HeLa [13]): 2.9 µM
